The values that follow come from ChEMBL document CHEMBL2429794, “Tuning the antibacterial activity of amphiphilic neamine derivatives and comparison to paromamine homologues” (J Med Chem, 2013).

In brackets after ≈: the same amount, converted by molar mass.

Assay [1] has as its system Staphylococcus aureus. Briefly: Antibacterial activity against vancomycin-resistant Staphylococcus aureus VRS2 after 24 hrs by geometric microdilution method. The note with it: VRS2, 24 h. The assay is classed as functional. The method in brief:
(§1)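 Broth cultures were incubated in plates at 37 °C, and growth was read as absorbance at 650 nm after 1, 4, 7 and 24 h. Ampicillin (16 mg/L) was the positive control and DMSO the negative control. Each MIC (μg/mL) is the average of at least three determinations.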
(In general: In broth dilution the organism is exposed to a series of concentrations in liquid medium.)

Assay [2] relates to Escherichia coli. The experiment in a line: Antibacterial activity against Escherichia coli PAZ505H8101 expressing AAC6'-1B after 24 hrs by geometric microdilution method. It counts as functional. Conditions: PAZ505H8101, 24 h.
The test system of assay [3] is Klebsiella pneumoniae. The experiment in a line: Antibacterial activity against Klebsiella pneumoniae ATCC 700603 after 24 hrs by geometric microdilution method. The assay is classed as functional. Conditions: ATCC 700603, 24 h.
For assay [4], the system named is Acinetobacter lwoffii. The experiment in a line: Antibacterial activity against Acinetobacter lwoffii ATCC 17925 after 24 hrs by geometric microdilution method. It counts as functional. The note with it: ATCC 17925, 24 h.
For assay [5], the system named is Pseudomonas aeruginosa. The experiment in a line: Antibacterial activity against Pseudomonas aeruginosa ATCC 27853 after 24 hrs by geometric microdilution method. It counts as functional. Conditions: ATCC 27853, 24 h.
For assay [6], the system named is Pseudomonas aeruginosa. The experiment in a line: Antibacterial activity against Pseudomonas aeruginosa PA22 (PT629) expressing MexXY after 24 hrs by geometric microdilution method. The assay is classed as functional.
In assay [7] the test system is Staphylococcus aureus. Briefly: Antibacterial activity against healthcare-acquired methicillin-resistant Staphylococcus aureus ATCC 33592 after 24 hrs by geometric microdilution method. The assay is classed as functional. The note with it: ATCC 33592, 24 h. The method in brief:
as §1

In assay [8] the test system is Staphylococcus aureus. The experiment in a line: Antibacterial activity against Staphylococcus aureus expressing aminoglycoside-6'-N-acetyltransferase/2''-O-phosphoryltransferase after 24 hrs by geometric microdilution method. The assay is classed as functional. The method in brief:
as §1

Assay [9] deals with Staphylococcus aureus. The experiment in a line: Antibacterial activity against Staphylococcus aureus expressing aminoglycoside-3'-O-phosphoryltransferase after 24 hrs by geometric microdilution method. It counts as functional. The method in brief: as §1
The subject of assay [10] is Staphylococcus aureus. Briefly: Antibacterial activity against fluoroquinolone-resistant Staphylococcus aureus 1199B expressing NorA efflux pump after 24 hrs by geometric microdilution method. It counts as functional. The method in brief: as §1
The subject of assay [11] is Pseudomonas aeruginosa. Briefly: Antibacterial activity against Pseudomonas aeruginosa F03 expressing AAC6'-2A after 24 hrs by geometric microdilution method. It counts as functional. Conditions: F03, 24 h.
In assay [12] the test system is Escherichia coli. The experiment in a line: Antibacterial activity against Escherichia coli L58058.1 expressing ANT2''-1A after 24 hrs by geometric microdilution method. Conditions: L58058.1, 24 h. The assay is classed as functional.
In assay [13] the test system is Staphylococcus aureus. Briefly: Antibacterial activity against Staphylococcus aureus expressing aminoglycoside-[…] after 24 hrs by geometric microdilution method. It counts as functional. The method in brief:
as §1

Assay [14] relates to Acinetobacter lwoffii. Briefly: Antibacterial activity against Acinetobacter lwoffii AI.88-483 expressing APH3'-6A after 24 hrs by geometric microdilution method. The assay is classed as functional. Conditions: AI.88-483, 24 h.
Assay [15] has as its system Staphylococcus aureus. The experiment in a line: microbe, parasite or virus in culture. Conditions: ATCC 25923, 24 h.
Assay [16] relates to Escherichia coli. The experiment in a line: microbe, parasite or virus in culture. The note with it: ATCC 25922, 24 h.
Assay [17] has as its system Staphylococcus aureus. The experiment in a line: Antibacterial activity against 14- and 15-membered macrolide-resistant Staphylococcus aureus expressing MsrA efflux pump after 24 hrs by geometric microdilution method. The assay is classed as functional. The method in brief: as §1

`CCCCO[C@@H]1[C@@H](N)[C@@H](O[C@H]2[C@H](O)[C@@H](OCCCC)[C@H](N)C[C@@H]2N)O[C@H](CN)[C@H]1O`: the MIC in [1] was > 128 µg/mL; in assay [2], > 128 µg/mL; in [3] it was > 128 µg/mL; in assay [4], 64 µg/mL (≈ 147 µM); in [5], > 128 µg/mL; in assay [6] it was > 128 µg/mL. The MIC is > 128 µg/mL in assay [7]; 128 µg/mL (≈ 295 µM) in assay [8]; > 128 µg/mL in assay [9]; > 128 µg/mL in assay [10]; > 128 µg/mL in assay [11]; > 128 µg/mL in assay [12]. For the same compound, the MIC in assay [13], in [14], in [15] and in assay [16] was > 128 µg/mL each time.

In the case of `CCCCO[C@@H]1[C@@H](N)[C@@H](O[C@H]2[C@H](O)[C@@H](OCCCC)[C@H](N)C[C@@H]2N)O[C@H](CN)[C@H]1OCCCC`, the MIC in [1], in assay [2], in assay [3], in assay [4], in [5] and in assay [6] was > 128 µg/mL in each case. The MIC in assay [7], in assay [8], in assay [9], in assay [10], in [11] and in assay [12] was > 128 µg/mL throughout. Further, the MIC in assay [13], in assay [14], in assay [15] and in [16] was > 128 µg/mL in each case.

In the case of `NC[C@H]1O[C@H](O[C@H]2[C@H](O)[C@@H](OCCCCc3ccc4ccccc4c3)[C@H](N)C[C@@H]2N)[C@H](N)[C@@H](OCCCCc2ccc3ccccc3c2)[C@@H]1OCCCCc1ccc2ccccc2c1`, the MIC in assay [1] is > 128 µg/mL; in assay [2], 128 µg/mL (≈ 147 µM); in assay [5], 128 µg/mL (≈ 147 µM); in assay [6], 128 µg/mL (≈ 147 µM); in [17] it was 128 µg/mL (≈ 147 µM); in assay [7], > 128 µg/mL. For the same compound, the MIC in [8] was 128 µg/mL (≈ 147 µM); in assay [9], 128 µg/mL (≈ 147 µM); in [10], > 128 µg/mL; in assay [11], 128 µg/mL (≈ 147 µM); in assay [12], > 128 µg/mL; in [13] it was 128 µg/mL (≈ 147 µM). Moreover, the MIC in assay [15] was > 128 µg/mL; in assay [16], 128 µg/mL (≈ 147 µM).

With `N[C@H]1[C@@H](O[C@H]2[C@H](O)[C@@H](O)[C@H](N)C[C@@H]2N)O[C@H](CO)[C@@H](O)[C@@H]1O` [PAROMAMINE], the MIC in [1], in [2], in assay [5], in [6], in assay [17] and in assay [7] was > 128 µg/mL in each case. Further, the MIC in [8], in assay [9], in [10], in assay [11], in assay [12] and in assay [13] was > 128 µg/mL in each case. For the same compound, the MIC in assay [15] was 32 µg/mL (≈ 99 µM); in assay [16], > 128 µg/mL.

Take `NCC[C@H](O)C(=O)N[C@@H]1C[C@H](N)[C@@H](O[C@H]2O[C@H](CN)[C@@H](O)[C@H](O)[C@H]2O)[C@H](O)[C@H]1O[C@H]1O[C@H](CO)[C@@H](O)[C@H](N)[C@H]1O` [AMIKACIN]: the MIC came out at 64 µg/mL (≈ 109 µM) in assay [2]; 0.5 µg/mL (≈ 0.854 µM) in assay [3]; 0.5 µg/mL (≈ 0.854 µM) in assay [4]; 2 µg/mL (≈ 3.42 µM) in [5]; 8 µg/mL (≈ 13.7 µM) in assay [6]; 4 µg/mL (≈ 6.83 µM) in [11]. For the same compound, the MIC in assay [12] is 2 µg/mL (≈ 3.42 µM); in [14], > 128 µg/mL; in assay [16], 4 µg/mL (≈ 6.83 µM).

In the case of `NC[C@H]1O[C@H](O[C@H]2[C@H](O)[C@@H](OCc3ccc4ccccc4n3)[C@H](N)C[C@@H]2N)[C@H](N)[C@@H](OCc2ccc3ccccc3n2)[C@@H]1OCc1ccc2ccccc2n1`, the MIC was 64 µg/mL (≈ 85.8 µM) in [1]; > 128 µg/mL in [2]; > 128 µg/mL in assay [3]; 128 µg/mL (≈ 172 µM) in assay [4]; > 128 µg/mL in assay [5]; > 128 µg/mL in [6]. Besides, the MIC in assay [7] is 64 µg/mL (≈ 85.8 µM); in assay [8], 128 µg/mL (≈ 172 µM); in assay [9], 64 µg/mL (≈ 85.8 µM); in assay [10], > 128 µg/mL; in [11] it was > 128 µg/mL; in assay [12], > 128 µg/mL. Further, the MIC is > 128 µg/mL in [13], > 128 µg/mL in [14], 128 µg/mL (≈ 172 µM) in [15] and > 128 µg/mL in [16].

For `CCCCCCCCCCCCCCCCCCO[C@@H]1[C@@H](O)[C@H](O[C@H]2O[C@H](CN)[C@@H](O)[C@H](O)[C@H]2N)[C@@H](N)C[C@H]1N`, the MIC is > 128 µg/mL in [7]; > 256 µg/mL in assay [8]; > 256 µg/mL in assay [9]; > 256 µg/mL in assay [10]; > 256 µg/mL in assay [13]; > 128 µg/mL in assay [15].
